Results on 2 molecules are retold here after ChEMBL document CHEMBL3826882, “Discovery of 1-((2R,4aR,6R,7R,7aR)-2-Isopropoxy-2-oxidodihydro-4H,6H-spiro[furo[3,2-d][1,3,2]dioxaphosphinine-7,2'-oxetan]-6-yl)pyrimidine-2,4(1H,3H)-dione (JNJ-54257099), a 3'-5'-Cyclic Phosphate Ester Prodrug of 2'-Deoxy-2'-Spirooxetane Uridine Triphosphate Useful for HCV Inhibition” (J Med Chem, 2016).

Data set [1] has as its system Hepatocyte. Briefly: Prodrug conversion in human hepatocytes assessed as 2'-deoxy-2'-spirooxetane uridine triphosphate formation in presence of PDE5 inhibitor sildenafil by LC-MS/MS analysis. The format is ADME, cell-based.
For the next data set, the system named is Hepatitis C virus. Description: Antiviral activity against HCV genotype 1a infected in homozygous cDNA-uPA chimeric SCID mouse bearing humanized hepatocytes assessed as change in HCV RNA level in serum at 50 mg/kg, po bid administered through gavage for 7 days by RT-PCR method. Format: functional, Hepacivirus hominis, subtype 1a, Hepatocyte. A digest of the protocol:
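Male chimeric SCID cDNA-uPA+/+ mice with human hepatocyte liver (≥70% replacement by blood human albumin) and serum HCV RNA >1.0×10^6 copies/mL the week before dosing. Oral gavage for 7 days in 20% HP-β-CD, 50-200 mg/kg QD or BID. Serum sampled pre-dose on days 1, 2, 3, 5 and 7. Real-time PCR; mean change in log10 copies/mL, day 7 vs day 1 pre-dose.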

In data set [2] the test system is Hepatocyte. Description: Prodrug conversion in mouse cryopreserved hepatocytes assessed as 2'-deoxy-2'-spirooxetane uridine triphosphate level per million cells at 10 uM after 2 hrs by LC-MS/MS analysis. The format is ADME, cell-based. A digest of the protocol:
(§1)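 Plated cryopreserved hepatocytes (study B) incubated with 10 µM unlabeled prodrug for 2, 8 or 24 h. Triphosphate measured in cell lysates and expressed as pmol/million hepatocytes. Quantification limit 2 ng/10^6 cells.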

Data set [3] relates to Hepatocyte. Briefly: Drug metabolism in human hepatocytes assessed as ((4R,5R,7R,8R)-5-(2,4-dioxo-3,4-dihydropyrimidin-1(2H)-yl)-8-hydroxy-1,6-dioxaspiro[3.4]octan-7-yl)methyl dihydrogen phosphate formation in presence of CYP3A4 inhibitor ritonavir by LC-MS/MS analysis. Format: ADME, cell-based.
The test system of data set [4] is Hepatocyte. Description: Prodrug conversion in human hepatocytes assessed as 2'-deoxy-2'-spirooxetane uridine triphosphate formation in presence of CYP2C8 and CYP2C9 inhibitor montelukast by LC-MS/MS analysis. Format: ADME, cell-based.
The test system of data set [5] is Liver. Description: Tlast in rat liver at 50 mg/kg, po. The format is ADME, organism-based. Conditions: in vivo; call rule not given here. In outline: (§2)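 Single oral dose of 50 mg/kg formulated in 20% HP-β-cyclodextrin. Prodrug and its triphosphate were measured in plasma and liver (ng/mL or ng/g) over time, and Cmax, tmax, AUC, tlast and t1/2 were derived. For some analytes, data from two independent studies are reported.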

The test system of data set [6] is Hepatocyte. Description: Drug level in human hepatocytes in presence of CYP3A4 inhibitor ketoconazole by LC-MS/MS analysis. Format: ADME, cell-based.
Data set [7] concerns Liver. Description: Cmax in dog liver assessed as 2'-deoxy-2'-spirooxetane uridine triphosphate at 50 mg/kg, po. Format: ADME, organism-based, Canis lupus familiaris. Details: dose 50 mg/kg, route oral. The conditions noted are these: in vivo.
Data set [8] is described as follows: Tmax in mouse plasma at 50 mg/kg, po. Format: ADME, organism-based. A digest of the protocol:
as §2

Data set [9] concerns Hepatocyte. Briefly: Prodrug conversion in mouse cryopreserved hepatocytes assessed as 2'-deoxy-2'-spirooxetane uridine triphosphate level per million cells at 10 uM after 24 hrs by LC-MS/MS analysis. Format: ADME, cell-based. A digest of the protocol:
as §1

Data set [10] concerns Hepatocyte. Description: Prodrug conversion in human cryopreserved hepatocytes assessed as 2'-deoxy-2'-spirooxetane uridine triphosphate level per million cells at 10 uM after 8 hrs by LC-MS/MS analysis. Format: ADME, cell-based. A digest of the protocol: as §1
Data set [11] has as its system Liver. Description: Tlast in mouse liver assessed as 2'-deoxy-2'-spirooxetane uridine triphosphate at 50 mg/kg, po. Format: ADME, organism-based. The conditions noted are these: in vivo. In outline:
as §2

A short description of data set [12]: Half life in rat liver at 50 mg/kg, po. Format: ADME, organism-based. A digest of the protocol: (§3)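 Single oral dose of 50 mg/kg in 20% HP-β-cyclodextrin. Prodrug and triphosphate measured in plasma and liver over time (tlast 6–30 h). Half-life, Cmax, tmax and AUC0-last derived; liver/plasma ratio taken from AUC0-last. Prodrug data pooled from two independent studies.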

Data set [13] relates to Liver. Description: Tmax in dog liver assessed as 2'-deoxy-2'-spirooxetane uridine triphosphate at 50 mg/kg, po. Format: ADME, organism-based, Canis lupus familiaris. The conditions noted are these: in vivo. A digest of the protocol:
as §2

Data set [14] in a line: Cmax in dog plasma at 50 mg/kg, po. The format is ADME, organism-based, Canis lupus familiaris. Details: dose 50 mg/kg, route oral.
Data set [15] has as its system Liver. Briefly: AUC (0 to infinity) in mouse liver at 50 mg/kg, po. Format: ADME, organism-based. Set-up: dose 50 mg/kg, route oral, time infinity. Conditions: in vivo. In outline:
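Oral dose 50 mg/kg, formulated in 20% HP-β-cyclodextrin. Prodrug and triphosphate were measured in plasma and liver (ng/mL or ng/g). Parameters derived were Cmax, tmax, AUC0-last, AUC0-inf and t1/2. Some prodrug data come from two independent studies.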

Data set [16] in a line: Ratio of AUC (0 to last) in rat liver to AUC (0 to last) in rat plasma. Format: ADME. In outline:
as §3

In data set [17] the test system is Liver. Description: Tlast in dog liver assessed as 2'-deoxy-2'-spirooxetane uridine triphosphate at 50 mg/kg, po. The format is ADME, organism-based, Canis lupus familiaris. The conditions noted are these: in vivo. In outline:
as §2

The subject of data set [18] is Hepatocyte. Briefly: Prodrug conversion in mouse cryopreserved hepatocytes assessed as 2'-deoxy-2'-spirooxetane uridine triphosphate level per million cells at 10 uM after 8 hrs by LC-MS/MS analysis. The format is ADME, cell-based. In outline:
as §1

For data set [19], the system named is Hepatocyte. Briefly: Stability in human primary hepatocyte supernatant assessed as parent compound level at 2 uM after 4 to 24 hrs using radiolabeled compound by HPLC analysis. The format is ADME, cell-based. Conditions: hepatocytes.
The nature of data set [20]: Drug metabolism in dog primary hepatocytes assessed as ((4R,5R,7R,8R)-5-(2,4-dioxo-3,4-dihydropyrimidin-1(2H)-yl)-8-hydroxy-1,6-dioxaspiro[3.4]octan-7-yl)methyl dihydrogen phosphate formation at 2 to 62.5 uM after 4 hrs using radiolabeled compound by LC-MS/MS analysis. Format: ADME, cell-based, Canis lupus familiaris, Hepatocyte. In outline: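 Study A: primary cultured hepatocytes (mouse, rat, dog, human) incubated with 2 or 62.5 µM 5'-[3H]-labelled prodrug for 4 and 24 h. Cell lysates were analysed for triphosphate. Supernatants were protein-precipitated and profiled by HPLC with radioactivity detection. Cyclic monophosphate was also assessed by LC/MS/MS.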

Data set [21] can be described thus: Prodrug conversion in dog primary hepatocytes assessed as 2'-deoxy-2'-spirooxetane uridine triphosphate level per million cells at 2 uM after 4 hrs using radiolabelled compound by LC-MS/MS analysis. The format is ADME, cell-based, Canis lupus familiaris, Hepatocyte. A digest of the protocol:
(§4)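 Study A: fresh primary hepatocyte cultures from mouse, rat, dog and human incubated with tritiated prodrug at 2 or 62.5 µM for 4 or 24 h. Triphosphate in cell lysates reported as pmol/million hepatocytes. Duplicate or single measurements.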

Data set [22] relates to Hepatocyte. Description: Prodrug conversion in mouse primary hepatocytes assessed as 2'-deoxy-2'-spirooxetane uridine triphosphate level per million cells at 2 uM after 4 hrs using radiolabelled compound by LC-MS/MS analysis. Format: ADME, cell-based. In outline: as §4
Data set [23] in a line: Stability in dog primary hepatocyte supernatant assessed as parent compound level at 2 uM after 4 to 24 hrs using radiolabeled compound by HPLC analysis. The conditions noted are these: hepatocytes. Format: ADME, cell-based, Canis lupus familiaris. In outline: (§5)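 Fresh primary hepatocyte cultures incubated with tritiated prodrug (5'-[3H]) at 2 and 62.5 µM for 4 and 24 h. Supernatants taken after protein precipitation and profiled by HPLC with radioactivity detection. Cell lysates profiled for metabolites by radio-LC. Cyclic monophosphate also measured by LC/MS/MS.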

Data set [24] concerns Hepatocyte. Briefly: Drug metabolism in rat primary hepatocytes assessed as ((4R,5R,7R,8R)-5-(2,4-dioxo-3,4-dihydropyrimidin-1(2H)-yl)-8-hydroxy-1,6-dioxaspiro[3.4]octan-7-yl)methyl dihydrogen phosphate formation at 2 to 62.5 uM after 24 hrs using radiolabeled compound by LC-MS/MS analysis. The format is ADME, cell-based. In outline: as §5
Data set [25] in a line: Prodrug conversion in dog primary hepatocytes assessed as 2'-deoxy-2'-spirooxetane uridine triphosphate level per million cells at 2 uM after 24 hrs using radiolabelled compound by LC-MS/MS analysis. The format is ADME, cell-based, Canis lupus familiaris, Hepatocyte. A digest of the protocol:
as §4

For data set [26], the system named is Hepatocyte. Description: Prodrug conversion in rat primary hepatocytes assessed as 2'-deoxy-2'-spirooxetane uridine triphosphate level per million cells at 62.5 uM after 24 hrs using radiolabelled compound by LC-MS/MS analysis. Format: ADME, cell-based. In outline:
as §4

In data set [27] the test system is Hepatocyte. Description: Prodrug conversion in rat primary hepatocytes assessed as 2'-deoxy-2'-spirooxetane uridine triphosphate level per million cells at 2 uM after 4 hrs using radiolabelled compound by LC-MS/MS analysis. Format: ADME, cell-based. In outline:
as §4

With `CC(C)O[P@@]1(=O)OC[C@H]2O[C@@H](n3ccc(=O)[nH]c3=O)[C@@]3(CCO3)[C@@H]2O1`, the Drug metabolism result in the data set on Hepatocyte [1] is “metabolite_notdetected”; in the data set on Hepatocyte [2], 0.538 pmol; in the data set with Hepatocyte [3] it was “metabolite_notdetected”; in the data set on Hepatocyte [4], “metabolite_detected”; with Hepatocyte [9], 0.519 pmol; in the data set on Hepatocyte [10] it was 0.172 pmol. In addition, the Drug metabolism in the data set on Hepatocyte [18] worked out at 0.95 pmol. Further, in the data set on Hepatitis C virus, the Activity was -0.45. Besides, the results for the Tlast in the data set with Liver [5], in the data set on Liver [11] and in the data set with Liver [17] were 6 h, 24 h and 24 h, respectively. Moreover, the Drug uptake entry in the data set on Hepatocyte [6] was “Active”. In addition, the results for the Cmax (with Liver [7]; in data set [14]) were 46600 ng/g and 4650 ng/mL, respectively. Also, the time of peak concentration (Tmax) in data set [8] came to 0.5 h; in the data set on Liver [13] it was 4 h. The molecule further gave a half-life in data set [12] of 5.3 h. Besides, the AUC with Liver [15] came out at 1706 ng·h/g. For the same molecule, the concentration ratio (Kp) in data set [16] is 0.34.

As to `[3H]C1O[P@](=O)(OC(C)C)O[C@@H]2[C@@H]1O[C@@H](n1ccc(=O)[nH]c1=O)[C@@]21CCO1` (stereo partly drawn), the Stability result (in the data set with Hepatocyte [19]; in data set [23]) was “Stable” throughout. Also, the Drug metabolism result is reported as “metabolite_detected” in data set [20]; 0.005 pmol in [21]; 0.063 pmol in the data set with Hepatocyte [22]; “metabolite_detected” in the data set with Hepatocyte [24]; 0.007 pmol in data set [25]; 0.39 pmol in the data set on Hepatocyte [26]. The Drug metabolism in the data set on Hepatocyte [27] is on record as 0.085 pmol.
